Among the data in ChEMBL document CHEMBL2331279, “Rational design and synthesis of 4-substituted 2-pyridin-2-ylamides with inhibitory effects on SH2 domain-containing inositol 5'-phosphatase 2 (SHIP2)” (Eur J Med Chem, 2013) are Activity and fold change (FC) values, retold here.

The structures appear in SMILES notation.

Series [1] has as its system Mus musculus. Nature of the series: Toxicity in db/db mouse assessed as food intake at 300 mg/kg, po bid for 12 to 13 days measured on day 10 (reference value: 6.06 +/-0.36 gms/day). In kind it is organism-based. Set-up: dose 300 mg/kg, route oral. The settings on record: in vivo.
Series [2] deals with Mus musculus. Nature of the series: Toxicity in db/db mouse assessed as body weight at 300 mg/kg, po bid for 12 to 13 days measured on day 10 (reference value: 39.2 +/-0.6 gms). In kind it is organism-based. Set-up: dose 300 mg/kg, route oral. Conditions: in vivo.
The subject of series [3] is Mus musculus. Put plainly: Toxicity in C57BL/6J mouse assessed as liver weight at 300 mg/kg, po bid for 12 to 13 days measured on day 15 (reference value: 0.74 +/-0.03 gms). It is filed as organism-based. Conditions: in vivo. Further details: dose 300 mg/kg, route oral.
Series [4] relates to Mus musculus. Nature of the series: Toxicity in C57BL/6J mouse assessed as epididymal white adipose tissue weight at 300 mg/kg, po bid for 12 to 13 days measured on day 15 (reference value: 0.03 +/-0.0 gms). It is filed as organism-based. Set-up: dose 300 mg/kg, route oral. Conditions: in vivo.
The target in series [5] is T1, Phosphatidylinositol 3,4,5-trisphosphate 5-phosphatase 2 (Mus musculus) (UniProt Q6P549).
T1 sequence (whole entry): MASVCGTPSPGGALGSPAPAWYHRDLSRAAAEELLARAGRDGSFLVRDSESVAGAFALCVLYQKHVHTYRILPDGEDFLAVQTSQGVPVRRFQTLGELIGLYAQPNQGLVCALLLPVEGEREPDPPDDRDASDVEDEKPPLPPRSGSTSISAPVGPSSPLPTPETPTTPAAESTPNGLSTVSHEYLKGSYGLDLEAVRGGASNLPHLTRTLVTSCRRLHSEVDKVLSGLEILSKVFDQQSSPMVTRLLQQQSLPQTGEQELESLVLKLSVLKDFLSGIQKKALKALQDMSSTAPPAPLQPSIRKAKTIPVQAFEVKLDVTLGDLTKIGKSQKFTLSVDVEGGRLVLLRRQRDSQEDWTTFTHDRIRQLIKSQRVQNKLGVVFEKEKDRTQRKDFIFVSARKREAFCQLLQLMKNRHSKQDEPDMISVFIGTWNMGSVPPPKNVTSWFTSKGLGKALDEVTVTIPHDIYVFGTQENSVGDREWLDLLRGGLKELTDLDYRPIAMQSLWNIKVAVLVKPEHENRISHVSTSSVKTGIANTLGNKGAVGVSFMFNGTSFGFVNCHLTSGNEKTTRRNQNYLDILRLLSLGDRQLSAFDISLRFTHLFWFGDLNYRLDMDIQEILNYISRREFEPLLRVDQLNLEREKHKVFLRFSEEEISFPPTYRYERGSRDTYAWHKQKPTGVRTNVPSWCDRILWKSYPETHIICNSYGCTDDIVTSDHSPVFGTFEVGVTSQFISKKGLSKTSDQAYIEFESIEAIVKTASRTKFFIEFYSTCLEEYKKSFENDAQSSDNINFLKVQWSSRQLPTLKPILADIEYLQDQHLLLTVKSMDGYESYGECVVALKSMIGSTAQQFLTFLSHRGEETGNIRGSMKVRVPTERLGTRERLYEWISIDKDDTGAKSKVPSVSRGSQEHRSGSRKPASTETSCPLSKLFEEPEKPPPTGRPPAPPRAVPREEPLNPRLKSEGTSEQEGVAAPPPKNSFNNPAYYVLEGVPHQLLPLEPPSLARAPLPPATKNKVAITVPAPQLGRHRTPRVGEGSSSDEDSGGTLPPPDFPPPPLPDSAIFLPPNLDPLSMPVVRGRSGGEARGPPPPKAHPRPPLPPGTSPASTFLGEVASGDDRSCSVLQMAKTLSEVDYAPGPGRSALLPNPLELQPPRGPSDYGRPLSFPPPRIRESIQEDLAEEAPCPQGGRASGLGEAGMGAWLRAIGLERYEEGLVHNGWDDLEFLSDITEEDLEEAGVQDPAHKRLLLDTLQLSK
Put plainly: Inhibition of SHIP2 in TNF alpha-treated mouse 3T3L1 cells assessed as potentiation of insulin-stimulated Akt phosphorylation at Thr308 at 10 uM treated for 15 mins after TNF alpha challenge for 16 hrs and prior to insulin stimulation measured after 2 hrs by Western blot analysis relative to untreated control. It is filed as cell-based. The settings on record: 3T3-L1. The procedure, abridged:
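3T3-L1 fibroblasts differentiated into adipocytes, then serum-starved 16 h with TNFα 20 ng/mL. Treated with compound 10 µM or 0.1% DMSO for 15 min, then stimulated with 17 nM insulin at 37 °C for 2 h. Cells lysed on ice at pH 7.5 and Thr308 phospho-Akt measured by western blot. Results given as fold change versus TNFα+insulin control. Mean ± SE.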
For orientation: Immunoblotting shows a protein as a band on a membrane.

Regarding `O=C(Cc1c(F)cccc1F)Nc1cc(OCc2ccc(Cl)cc2)ccn1`, the Activity worked out at 5.34 g/day in the series on Mus musculus [1], 39.4 g with Mus musculus [2], 0.86 g in the series on Mus musculus [3] and 0.02 g with Mus musculus [4]. For the same molecule, the fold change (FC) in series [5] turned out to be 1.3.
For `C[C@H](NC(=O)c1sccc1OCc1ccc(Cl)cc1)c1ccccc1`, the Activity in the series with Mus musculus [1] came to 6.5 g/day; in the series on Mus musculus [2] it was 40.1 g; in the series on Mus musculus [3], 0.73 g; with Mus musculus [4], 0.02 g. Further, the fold change (FC) in series [5] amounted to 1.2.
